Results reported in paper PMC10793096 (Acta Pharmaceutica Sinica. B, 2023).
Read-outs that look alike come from different tables or passages of the source.

Legend:
[1] = system: MRC-5 (human lung fibroblasts, non-cancerous); details: read-out: IC50 MRC-5; taken from the literature; cited from earlier work
[2] = system: CT26 (murine colon carcinoma) cell line; experiment: Colorimetric MTT cytotoxicity assay, CT26; assay type: cell-based
[3] = system: MRC-5 (human lung fibroblasts, non-cancerous); experiment: Colorimetric MTT cytotoxicity assay, MRC-5; assay type: cell-based; details: MRC5, 72 h, read-out: IC50 MRC-5
Summary of the method: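 MRC-5 cells from ATCC, trypsinized, seeded at 6000 cells/well (6 × 10^4 cells/mL), grown 24 h, then exposed 72 h to test compound serially diluted in complete medium. Medium replaced with MTT in media (5 mg/mL) for 45 min; formazan dissolved in DMSO, OD at 570 nm. T/C versus untreated cells; IC50 interpolated from concentration-effect curves; ≥3 independent experiments, triplicates per concentration.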

[4] = system: MCF-7 (human breast adenocarcinoma) cell line; experiment: Colorimetric MTT cytotoxicity assay, MCF-7; assay type: cell-based; details: for IC50: Homo sapiens

SMILES | IC50 [1] [nM] | SF CT26 (selectivity factor) ([2]; IC50(MRC-5)/IC50(CT26)) | IC50 ([2]; Mus musculus, CT26, 72 h, read-out: IC50 CT26) [nM] | IC50 [3] [nM] | IC50 ([4]; MCF7, 72 h, read-out: IC50 MCF-7) [nM] | IC50 ([4]; MCF7, read-out: IC50s in both cancer cell lines) [nM] | SF MCF-7 (selectivity factor) ([4]; IC50(MRC-5)/IC50(MCF-7))
CC(=O)O[C@H]1C(=O)[C@@]2(C)[C@H]([C@H](OC(=O)c3ccccc3)[C@]3(O)C[C@H](OC(=O)[C@H](O)[C@@H](NC(=O)c4ccccc4)c4ccccc4)C(C)=C1C3(C)C)[C@]1(OC(C)=O)CO[C@@H]1C[C@@H]2O [Paclitaxel] | 2.61 | – | – | – | – | – | –
C=C(C)[C@H]1CC[C@@]2(C)CC[C@]3(C)C[C@H]4[C@@H](C)CC(=O)[C@H]4/C(C=O)=C\C[C@H]3[C@H]12 [compound 1, Variecolin] | – | 1.1 | 1000 ± 300 | 1100 ± 200 | 1400 ± 300 | 1000 to 8000 | 0.8
